Measured values: paper PMC12219203 (Nature Communications, 2025)

Tests used:
[1] = target: NOD1 (Homo sapiens, UniProt Q9Y239); test: HEK-Blue NOD1 SEAP reporter assay; type: cell-based; conditions: GM, M 20 μM; 18 h
In short: (§1)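 HEK-Blue hNod1 or hNod2 cells were seeded at 50,000 cells/well in DMEM/10% FBS without selection antibiotics and stimulated at once for 18 h (n = 3). Supernatant was mixed 1:4 with Quanti-Blue and incubated 6 h at 37 °C, and absorbance was read at 620 nm. Values were blanked against water-treated wells, and the respective parental Null cell readouts were subtracted.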

[2] = test system: RAW264.7 cells; test: Cytokine expression in RAW264.7 macrophages; type: cell-based, mouse; conditions: GM 1-4 mM, M 4 mM, 24 h
In short: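 RAW264.7 cells were kept in high-glucose IMDM with HEPES, 5% heat-inactivated FBS and penicillin/streptomycin at 37 °C, 5% CO2. They were exposed to test compounds for 24 h (n = 4). Total RNA was extracted with a column kit, and TNF-α and IL-6 transcripts were quantified by RT-qPCR using the 2-ΔΔCt method, normalised to β-act.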

[3] = test system: WT bone-marrow-derived macrophages (BMDMs); test: Cytokine gene expression in WT BMDMs; type: cell-based, mouse; conditions: GM 2-8 mM, M 8 mM
In short: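 Marrow was flushed from the femur and tibia of female SPF C57BL/6J mice and red cells were lysed (NH4Cl/KHCO3). Cells at 200,000 cells/mL were differentiated for 6 days in IMDM with 20 ng/mL GM-CSF or 10% L929 supernatant, then switched to serum-free IMDM. Test compounds were added for 24 h (n = 3). Cytokine transcripts were measured by RT-qPCR (2-ΔΔCt, normalised to β-act).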

[4] = test system: NOD2; test: HEK-Blue NOD2 SEAP reporter assay; type: cell-based, human; conditions: MDP, M-AE 200 nM; GM, M 20 μM; 18 h
In short: as §1

[5] = test system: RAW-Dual cells; test: TNF-α secretion by RAW-Dual WT cells, with or without TLR inhibitors; type: cell-based, mouse; conditions: inhibitor 10 μM, 1 h pre-incubation, then GM 2 mM, 24 h; ELISA
In short: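 RAW-Dual cells were seeded at 100,000 cells/well and pre-incubated 1 h with 10 μM TLR2 (CU_CPT22), TLR4 (TAK-242) or TLR7/9 (AT791) inhibitor. They were then stimulated with 2 mM test compound for 24 h. Supernatants were cleared at 16,000 × g and TNF-α was measured by sandwich ELISA.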

[6] = test system: Tlr4-/- BMDMs; test: Cytokine secretion by Tlr4-/- BMDMs; type: cell-based, mouse; conditions: ELISA, 24 h; GM 4 mM, MDP 0.4 mM, LPS 100 ng/mL, CpG 100 nM
In short: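 Murine BMDMs were differentiated 6 days in complete medium with 20 ng/mL GM-CSF or 10% L929 supernatant, then switched to serum-free IMDM and stimulated 24 h. Mouse TNF-α and IL-6 in culture supernatants were quantified by sandwich ELISA. Samples were prediluted in 1% BSA in PBS, pH 7.4, where needed.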

[7] = Incubation with 10% FBS; type: in vitro ADME, bovine; conditions: 37 C, 16 h, LC-MS

Sequence of NOD1 (Q9Y239 whole entry): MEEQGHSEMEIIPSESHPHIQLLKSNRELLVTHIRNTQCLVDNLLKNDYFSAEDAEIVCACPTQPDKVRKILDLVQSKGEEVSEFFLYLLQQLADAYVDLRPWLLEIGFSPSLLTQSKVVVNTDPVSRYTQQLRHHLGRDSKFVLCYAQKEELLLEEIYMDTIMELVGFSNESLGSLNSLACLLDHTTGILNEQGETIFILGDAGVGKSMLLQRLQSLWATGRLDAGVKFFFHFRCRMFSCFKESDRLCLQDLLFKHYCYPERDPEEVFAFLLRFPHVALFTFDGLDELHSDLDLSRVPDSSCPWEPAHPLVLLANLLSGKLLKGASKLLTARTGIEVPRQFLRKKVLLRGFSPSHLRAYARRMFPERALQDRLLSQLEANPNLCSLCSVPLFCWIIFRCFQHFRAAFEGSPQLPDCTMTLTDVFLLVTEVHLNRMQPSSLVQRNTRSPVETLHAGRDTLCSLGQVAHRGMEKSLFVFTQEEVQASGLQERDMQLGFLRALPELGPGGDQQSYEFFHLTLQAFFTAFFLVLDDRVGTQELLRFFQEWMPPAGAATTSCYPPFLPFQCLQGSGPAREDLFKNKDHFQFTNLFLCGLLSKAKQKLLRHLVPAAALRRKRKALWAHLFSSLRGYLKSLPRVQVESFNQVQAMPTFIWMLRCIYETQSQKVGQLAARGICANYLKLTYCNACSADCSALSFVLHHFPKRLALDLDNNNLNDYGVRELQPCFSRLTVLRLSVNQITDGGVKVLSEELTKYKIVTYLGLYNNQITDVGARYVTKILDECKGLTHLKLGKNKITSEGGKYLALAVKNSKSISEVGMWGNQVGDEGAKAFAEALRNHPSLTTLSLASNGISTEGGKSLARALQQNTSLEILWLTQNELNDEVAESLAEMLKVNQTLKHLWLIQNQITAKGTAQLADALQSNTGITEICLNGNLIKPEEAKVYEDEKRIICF

With CC(=O)N[C@H]1C(O)O[C@H](CO)[C@@H](O)[C@@H]1O[C@H](C)C(=O)O (some centres unmarked) [M, N-acetylmuramic acid, reference compound] the “NOD1 activation in HEK-Blue reporter cells (in words)” value [1] was “unable to activate NOD1/2”, the “Immuno-stimulatory activity (TNF-α, IL-6) in RAW264.7 (in words)” value [2] was “less potent” and the “Immuno-stimulatory activity (TNF-α, IL-6) in BMDMs (in words)” value [3] was “less potent”. The “NOD2 activation in HEK-Blue reporter cells (in words)” value [4] was “unable to activate NOD1/2”.

In the case of CCOC(=O)C1=CCCC[C@H]1S(=O)(=O)Nc1ccc(F)cc1Cl [TAK-242], the “Effect of TLR inhibitor on GM-triggered TNF-α production” value [5] is reported as “suppressed GM-triggered TNF-α production”.

With CC(=O)N[C@H]1C(O)O[C@H](CO)[C@@H](O)[C@@H]1O[C@H](C)C(=O)N[C@@H](C)C(=O)N[C@H](CCC(=O)O)C(N)=O (stereo partly drawn) [MDP, N-acetylmuramyl-L-Ala-D-isoGln, reference compound] the “TNF-α and IL-6 production in Tlr4-/- BMDMs (in words)” value [6] was “still trigger comparable proinflammatory cytokine production”.

For CC(=O)N[C@H]1C(O)O[C@H](CO)[C@@H](O)[C@@H]1O[C@H](C)C(=O)N[C@@H](C)C(=O)N[C@H](CCC(=O)O)C(=O)O (some centres unmarked) [M-AE], the “NOD2 activation in HEK-Blue reporter cells (in words)” value [4] was “potent NOD2 activation similar to the model ligand MDP”.

In the case of M-AEKAA, the “Degradation on incubation with 10% FBS” value [7] is reported as “reliably yields the expected degradation products: M and AEKAA”.
